Measured values reported in ChEMBL document CHEMBL1134010, “Syntheses and antifungal activities of novel 3-amido bearing pseudomycin analogues” (Bioorg Med Chem Lett, 2001).
≈ marks a conversion by molar mass, not a printed value. Positions of bridges follow the written chain, without caps; N, C: chain ends. Non-standard residues stand in square brackets, D forms with d. Residues, ends and D or L forms follow the SMILES beside them. *: point of attachment. Tetradecanoyl(3R-OH) = CCCCCCCCCCC[C@@H](O)CC(=O)*; Asp(3S-OH) = N[C@H](C(=O)O)[C@H](O)C(=O)O; Thr(4-Cl) = N[C@H](C(=O)O)[C@H](O)CCl; aThr = C[C@H](O)[C@H](N)C(=O)O; dDab = NCC[C@@H](N)C(=O)O; Dab = NCC[C@H](N)C(=O)O; Dhb = C/C=C(\N)C(=O)O; X1 = CCN(CC)CCN*

Columns and labels:
Format in all cases: functional
Aspergillus fumigatus = experiment: In vitro minimum inhibitory concentration (MIC) against Aspergillus fumigatus.
Method in brief: (§1)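 Tested against Candida albicans, Cryptococcus neoformans and Aspergillus fumigatus, with PSB as positive control. MIC is taken as the lowest drug concentration giving 90–100% inhibition of visible growth relative to drug-free controls.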

Cryptococcus neoformans = experiment: In vitro minimum inhibitory concentration (MIC) against Cryptococcus neoformans.; method in brief: as §1
Candida albicans [1] = experiment: In vivo efficacy against murine Candidiasis dosed four times by intraperitoneal administration post-infection using Reed and Muench method.; conditions: ip
Method in brief: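 Systemic candidiasis in mice, with PSB and amphotericin B as positive controls. Analogues were given at 20, 10 and 5 mg/kg, four doses at 0, 4, 24 and 48 post-infection. ED50 is the dose giving 50% survival relative to untreated infected animals, calculated by the Reed and Muench method.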

Candida albicans [2] = experiment: In vitro minimum inhibitory concentration (MIC) against Candida albicans.; method in brief: as §1

MIC (Aspergillus fumigatus)	MIC (Cryptococcus neoformans)	MIC (Candida albicans [2])	SMILES	ED50 (Candida albicans [1])
10 µg/mL (≈ 8.1 µM)	< 0.01 µg/mL	10 µg/mL (≈ 8.1 µM)	C/C=C1\NC(=O)[C@H]([C@H](C)O)NC(=O)[C@H](CCN)NC(=O)[C@H](CCCCN)NC(=O)[C@H](CC(=O)N(C)C)NC(=O)[C@@H](CCN)NC(=O)[C@@H](NC(=O)C[C@H](O)CCCCCCCCCCC)COC(=O)[C@H]([C@H](O)CCl)NC(=O)[C@H]([C@H](O)C(=O)O)NC1=O	< 4.5 mg/kg
20 µg/mL (≈ 15.5 µM)	< 0.01 µg/mL	5 µg/mL (≈ 3.87 µM)	C/C=C1\NC(=O)[C@H]([C@H](C)O)NC(=O)[C@H](CCN)NC(=O)[C@H](CCCCN)NC(=O)[C@H](CC(=O)N(C)CCN(C)C)NC(=O)[C@@H](CCN)NC(=O)[C@@H](NC(=O)C[C@H](O)CCCCCCCCCCC)COC(=O)[C@H]([C@H](O)CCl)NC(=O)[C@H]([C@H](O)C(=O)O)NC1=O	4 mg/kg
> 20 µg/mL	0.625 µg/mL (≈ 0.474 µM)	20 µg/mL (≈ 15.2 µM)	C/C=C1\NC(=O)[C@H]([C@H](C)O)NC(=O)[C@H](CCN)NC(=O)[C@H](CCCCN)NC(=O)[C@H](CC(=O)NCCCCCCCC)NC(=O)[C@@H](CCN)NC(=O)[C@@H](NC(=O)C[C@H](O)CCCCCCCCCCC)COC(=O)[C@H]([C@H](O)CCl)NC(=O)[C@H]([C@H](O)C(=O)O)NC1=O	> 20 mg/kg
5 µg/mL (≈ 3.83 µM)	< 0.01 µg/mL	20 µg/mL (≈ 15.3 µM)	C/C=C1\NC(=O)[C@H]([C@H](C)O)NC(=O)[C@H](CCN)NC(=O)[C@H](CCCCN)NC(=O)[C@H](CC(=O)NCCCCN(C)C)NC(=O)[C@@H](CCN)NC(=O)[C@@H](NC(=O)C[C@H](O)CCCCCCCCCCC)COC(=O)[C@H]([C@H](O)CCl)NC(=O)[C@H]([C@H](O)C(=O)O)NC1=O	< 5 mg/kg
> 20 µg/mL	0.312 µg/mL (≈ 0.256 µM)	5 µg/mL (≈ 4.1 µM)	C/C=C1\NC(=O)[C@H]([C@H](C)O)NC(=O)[C@H](CCN)NC(=O)[C@H](CCCCN)NC(=O)[C@H](CC(=O)NC)NC(=O)[C@@H](CCN)NC(=O)[C@@H](NC(=O)C[C@H](O)CCCCCCCCCCC)COC(=O)[C@H]([C@H](O)CCl)NC(=O)[C@H]([C@H](O)C(=O)O)NC1=O	7.4 mg/kg
10 µg/mL (≈ 7.66 µM)	< 0.01 µg/mL	10 µg/mL (≈ 7.66 µM)	C/C=C1\NC(=O)[C@H]([C@H](C)O)NC(=O)[C@H](CCN)NC(=O)[C@H](CCCCN)NC(=O)[C@H](CC(=O)NCCN(CC)CC)NC(=O)[C@@H](CCN)NC(=O)[C@@H](NC(=O)C[C@H](O)CCCCCCCCCCC)COC(=O)[C@H]([C@H](O)CCl)NC(=O)[C@H]([C@H](O)C(=O)O)NC1=O ({Tetradecanoyl(3R-OH)}-S[dDab]D(X1)K[Dab][aThr][Dhb][Asp(3S-OH)][Thr(4-Cl)]; ester 1-C)	4.9 mg/kg
> 20 µg/mL	< 0.01 µg/mL	0.312 µg/mL (≈ 0.244 µM)	C/C=C1\NC(=O)[C@H]([C@H](C)O)NC(=O)[C@H](CCN)NC(=O)[C@H](CCCCN)NC(=O)[C@H](CC(=O)NCCCCC)NC(=O)[C@@H](CCN)NC(=O)[C@@H](NC(=O)C[C@H](O)CCCCCCCCCCC)COC(=O)[C@H]([C@H](O)CCl)NC(=O)[C@H]([C@H](O)C(=O)O)NC1=O	8.5 mg/kg
20 µg/mL (≈ 14.7 µM)	< 0.01 µg/mL	0.312 µg/mL (≈ 0.23 µM)	C/C=C1\NC(=O)[C@H]([C@@H](C)O)NC(=O)[C@H](CCN)NC(=O)[C@H](CCCCN)NC(=O)[C@H](CC(=O)N[C@@H](Cc2c[nH]cn2)C(=O)OC)NC(=O)[C@@H](CCN)NC(=O)[C@@H](NC(=O)C[C@H](O)CCCCCCCCCCC)COC(=O)[C@H]([C@H](O)CCl)NC(=O)[C@H]([C@H](O)C(=O)O)NC1=O	< 5 mg/kg
> 20 µg/mL	< 0.01 µg/mL	0.312 µg/mL (≈ 0.244 µM)	C/C=C1\NC(=O)[C@H]([C@H](C)O)NC(=O)[C@H](CCN)NC(=O)[C@H](CCCCN)NC(=O)[C@H](CC(=O)NCCC(C)C)NC(=O)[C@@H](CCN)NC(=O)[C@@H](NC(=O)C[C@H](O)CCCCCCCCCCC)COC(=O)[C@H]([C@H](O)CCl)NC(=O)[C@H]([C@H](O)C(=O)O)NC1=O	10.9 mg/kg
> 20 µg/mL	5 µg/mL (≈ 3.75 µM)	20 µg/mL (≈ 15 µM)	C/C=C1\NC(=O)[C@H]([C@H](C)O)NC(=O)[C@H](CCN)NC(=O)[C@H](CCCCN)NC(=O)[C@H](CC(=O)NCCCCCCCCC)NC(=O)[C@@H](CCN)NC(=O)[C@@H](NC(=O)C[C@H](O)CCCCCCCCCCC)COC(=O)[C@H]([C@H](O)CCl)NC(=O)[C@H]([C@H](O)C(=O)O)NC1=O	> 20 mg/kg
> 20 µg/mL	< 0.01 µg/mL	10 µg/mL (≈ 7.42 µM)	C/C=C1\NC(=O)[C@H]([C@H](C)O)NC(=O)[C@H](CCN)NC(=O)[C@H](CCCCN)NC(=O)[C@H](CC(=O)NCCCCCCCN(C)C)NC(=O)[C@@H](CCN)NC(=O)[C@@H](NC(=O)C[C@H](O)CCCCCCCCCCC)COC(=O)[C@H]([C@H](O)CCl)NC(=O)[C@H]([C@H](O)C(=O)O)NC1=O	< 4 mg/kg
